Assay results reported in ChEMBL document CHEMBL2034958, “Peptidolipins B-F, antibacterial lipopeptides from an ascidian-derived Nocardia sp” (2012).
Values after ≈ are worked out from the molar mass of the structure shown. Active and inactive are the calls of the source. The rule behind the calls is not given here.

Experiments:
[1] = system: Staphylococcus aureus; test: Antibacterial activity against methicillin-susceptible Staphylococcus aureus ATCC 29213 after 18 hrs; type: functional; settings: ATCC 29213, 18 h
Summary of the method: (§1)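 Dilution susceptibility test for aerobic bacteria. Compounds dissolved in DMSO and serially diluted to 10 concentrations (0.125–64 μg/mL) in 96-well plates, run in triplicate. Vancomycin served as control, with six untreated media controls per plate. Incubation at 33 °C for 18 h; MIC read as the lowest concentration inhibiting visible growth.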

[2] = system: Staphylococcus aureus; test: Antibacterial activity against methicillin-resistant Staphylococcus aureus ATCC 33591 after 18 hrs; type: functional; settings: ATCC 33591, 18 h; summary of the method: as §1
[3] = system: Staphylococcus aureus; test: Bacteriostatic activity against methicillin-resistant Staphylococcus aureus ATCC 33591 after 18 hrs; type: functional, organism-based
Summary of the method: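 After the 18 h, 33 °C microdilution MIC plate, a sterile swab dipped into each well showing growth inhibition was inoculated onto an LB plate to tell bactericidal from bacteriostatic action.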

[4] = system: Staphylococcus aureus; test: Bacteriostatic activity against methicillin-susceptible Staphylococcus aureus ATCC 29213 after 18 hrs; type: functional, organism-based
Summary of the method: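 Broth dilution susceptibility test for aerobic bacteria against MSSA ATCC 29213. Compounds in DMSO, serially diluted to 10 concentrations (0.125−64 μg/mL) in 96-well plates, tested in triplicate with vancomycin control and six untreated media controls per plate. Incubated at 33 °C for 18 h. MIC was the lowest concentration without visible growth. Inhibited wells were swabbed onto LB plates to distinguish bacteriostatic from bactericidal.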

SMILES	MIC [1]	MIC [2]	Activity [3]	Activity [4]
CCCCCCCCCCCCCCCCCCCCCCCCC[C@@H]1CC(=O)N[C@H]([C@H](C)O)C(=O)N[C@@H](C(C)C)C(=O)N[C@@H](C)C(=O)N2CCC[C@@H]2C(=O)N[C@H]([C@@H](C)CC)C(=O)N[C@@H](C(C)C)C(=O)N[C@@H]([C@@H](C)OC)C(=O)O1 [PEPTIDOLIPIN C]	> 64 µg/mL	> 64 µg/mL	–	–
CCCCCCCCCCCCCCCCCCCCCCCCCCC[C@@H]1CC(=O)N[C@H]([C@H](C)O)C(=O)N[C@@H](C(C)C)C(=O)N[C@@H](C)C(=O)N2CCC[C@@H]2C(=O)N[C@H]([C@@H](C)CC)C(=O)N[C@@H](C(C)C)C(=O)N[C@@H]([C@@H](C)OC)C(=O)O1 [PEPTIDOLIPIN D]	> 64 µg/mL	> 64 µg/mL	–	–
CCCCCCCC/C=C\CCCCCCCCCCCCCCC[C@@H]1CC(=O)N[C@H]([C@H](C)O)C(=O)N[C@@H](C(C)C)C(=O)N[C@@H](C)C(=O)N2CCC[C@@H]2C(=O)N[C@H]([C@@H](C)CC)C(=O)N[C@@H](C(C)C)C(=O)N[C@@H]([C@@H](C)OC)C(=O)O1 [PEPTIDOLIPIN E]	64 µg/mL (≈ 57.3 µM)	–	Active	Active
CCCCCCCCCCCCCCCCCCCCCCC[C@@H]1CC(=O)N[C@H]([C@H](C)O)C(=O)N[C@@H](C(C)C)C(=O)N[C@@H](C)C(=O)N2CCC[C@@H]2C(=O)N[C@H]([C@@H](C)CC)C(=O)N[C@@H](C(C)C)C(=O)N[C@@H]([C@@H](C)OC)C(=O)O1 [PEPTIDOLIPIN B]	–	64 µg/mL (≈ 58.7 µM)	Active	Active
